Screening data as filed in PubChem.
Only some compounds are listed: those with a hit (about 3.1% of all), similar ones and a draw of the others.
Cneo AK release – Cryptococcus neoformans lysis via adenylate kinase release | C. neoformans lysis, adenylate kinase release luminescence, 4 h; normalised: neutral wells 0, clomiphene wells 100 | lysis activity, % at 15 µM | 0.2% of 360,000 active | AID 651654;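 active = mean lysis activity across replicates of at least 80%, whatever share of replicates individually reach that level; inactive = mean lysis activity below 80%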
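read-out = cell lysis signal | test system = log-phase Cryptococcus neoformans yeast cells | input = cells at 5 × 10^6 per mL | medium = fresh YPD growth medium | signal = luminescent adenylate kinase detection reagent | timing = 4 h at 37 °C static, read 1 h later | dosing = single dose | controls = Clomiphene as positive lysis control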
Env fusion inh – blocks HIV Env-driven cell-cell fusion; HeLa-JRFL Env/CEM21 cell fusion, luciferase; inhibition, % at 12.3 µM; 1.1% of 360,000 active;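 active = mean replicate inhibition score of at least 50 and every replicate individually at or above 50; inconclusive = only one of the two criteria met; inactive = mean below 50 and not all replicates reaching 50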
Ecoli rRNA inh – inhibits bacterial ribosomal RNA function over humanized ribosomes; E. coli WT GFP vs humanized-ribosome RFP mutants, fluorescence, 24 h; stronger effect = lower value; DMSO median 0, no signal -100; GFP signal change (wild-type ribosome), % (test concentration not listed); 1.6% of 350,000 active; AID 720706;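 active = significant combined selectivity score with lowered wild-type GFP, culture density cut under 30%, mutant RFP and density less affected; inactive = any of these conditions unmet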
INS-1E GSIS act – primary screen for activators of insulin secretion dependent on glucose, INS-1E cells, GLuc reporter luminescence. 0.61% of 370,000 active. INS-1E GLuc reporter insulin secretion, 2-3 h. activation, % at 16.6 µM;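 active = lowest replicate activation of at least 40%, so every replicate reaches that level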
F508del corr – correctors of CFTR F508del function in bronchial epithelial cells | CFBE cells, YFP halide quenching; stimulated with forskolin plus potentiator P3; % fluorescence drop versus neutral controls | activity (quench increase), % at 7.58 µM | 0.36% of 350,000 active;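 active = mean added fluorescence quench of at least 8% versus neutral control, with both replicates also reaching 8%; inconclusive = only one of the mean or replicate conditions met; inactive = mean below 8% and not both replicates reaching 8%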;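 also: cells transiently co-express mutant CFTR-F508del with the halide-sensitive YFP; corrector assay measuring rescue of mutant channel to the surface after 24 h compound exposure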
miR-122 sensor – inhibitors of miR-122 in Huh7 cells; activation (reporter increase), % at 12.5 µM; Huh7 miR-122 Renilla luciferase sensor, 48 h; neutral wells = 0, positive control = 100; AID 602342; 0.3% of 340,000 active;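 active = mean replicate activation score at least 90 and every replicate individually at or above 90; inconclusive = only one of the two criteria met; inactive = neither criterion met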;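 also: higher luciferase means less miR-122 activity so hits act as miR-122 inhibitors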
AID977621 – growth inhibition of wild-type GFP E. coli, dose response, H69 mutant RFP, cherry-pick | 1,900 tested, under 10 active | E. coli wild-type GFP strain growth, fluorescence, 24 h | shares compounds with Ecoli rRNA inh | activity change, negative = inhibition at 50 µM | AID 977621;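 active = Wild-type ribosome reporter drop at least double the humanized mutant ribosome reporter drop, growth loss under a set limit; inconclusive = no clear call, values can overlap the other calls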;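 also: wild-type GFP and H69 mutant RFP strains grown together 50/50 in each well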
AID977628 – E. coli growth inhibition, wild-type GFP versus h24 humanized RFP strain, dose response, h24 mutant RFP vs wild-type GFP, cherry-pick. shares compounds with Ecoli rRNA inh. E. coli WT GFP strain growth, fluorescence, 24 h. activity change, negative = inhibition at 50 µM. 1,900 tested, under 10 active. AID 977628;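 active = compound lowering the normal-ribosome reporter at least twice as much as the humanized-ribosome reporter, growth loss under a set limit; inconclusive = no clear call, values can overlap the other calls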;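 also: wild-type GFP and h24 humanized RFP strains co-cultured 1 to 1 per well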
Numbers stand for hits.

How did C[C@H]1CN([C@@H](C)CO)C(=O)Cc2cc(NS(=O)(=O)c3ccc(Cl)cc3)ccc2O[C@@H]1CN(C)Cc1ccc(-c2ccccc2)cc1 do in these assays?
Env fusion inh: inactive; Ecoli rRNA inh: inactive; INS-1E GSIS act: inactive; F508del corr: inactive; miR-122 sensor: inactive

What do the screens show for `O=C(CC1CC1)N1[C@H](CO)[C@@H](c2ccccc2)C12CN(Cc1cccnc1)C2`?
Ecoli rRNA inh: inactive; INS-1E GSIS act: inactive; F508del corr: inactive

What do the screens show for `CNC[C@H]1Oc2ncc(Br)cc2C(=O)N([C@H](C)CO)C[C@H]1C`?
Cneo AK release: inactive; Env fusion inh: inactive; Ecoli rRNA inh: inactive; INS-1E GSIS act: inactive; F508del corr: inactive; miR-122 sensor: inactive

How did CSCCC(NC(=O)c1ccccc1)C(=O)NCCc1ccccc1 (centres undefined) do in these assays?
Cneo AK release: inactive; Env fusion inh: inactive; Ecoli rRNA inh: inactive; INS-1E GSIS act: inactive; F508del corr: inactive

How did C=CCn1c(SCC(=O)Nc2ccc3c(c2)OCCO3)nnc1-c1ccco1 do in these assays?
Cneo AK release: inactive; Ecoli rRNA inh: -17; INS-1E GSIS act: inactive; F508del corr: inactive; miR-122 sensor: inactive; AID977628: inactive

What do the screens show for `Cc1ccc(NC(=O)c2ccccc2F)c(NC(=O)c2ccccc2F)c1`?
Cneo AK release: inactive; Env fusion inh: inactive; Ecoli rRNA inh: -20; F508del corr: inactive; miR-122 sensor: inactive; AID977621: inactive; AID977628: inactive

What do the screens show for `Cn1nc(C(=O)Nc2cccc(S(=O)(=O)N3CCCCC3)c2)c2ccccc2c1=O`?
Env fusion inh: inactive; Ecoli rRNA inh: -17.1; INS-1E GSIS act: inactive; F508del corr: inactive; miR-122 sensor: inactive; AID977621: inactive; AID977628: inactive

How did CC(C)CN(C(=O)c1cc([N+](=O)[O-])cc([N+](=O)[O-])c1)C1CCS(=O)(=O)C1 (centres undefined) do in these assays?
Cneo AK release: inactive; Ecoli rRNA inh: -16; INS-1E GSIS act: inactive; F508del corr: inactive; miR-122 sensor: inactive; AID977621: inactive; AID977628: inactive

What do the screens show for `CN(C)CC(=O)Nc1ccc2c(c1)[C@@H]1C[C@H](CC(=O)NCc3ccccc3)O[C@@H](CO)[C@@H]1O2`?
Cneo AK release: inactive; Env fusion inh: inactive; Ecoli rRNA inh: inactive; INS-1E GSIS act: inactive; F508del corr: inactive; miR-122 sensor: inactive

What do the screens show for `CC(=O)N(C)C[C@@H]1Oc2c(NC(=O)NC(C)C)cccc2C(=O)N(C)C[C@@H]1C`?
Ecoli rRNA inh: inactive; INS-1E GSIS act: inactive

What do the screens show for `CN1CCN(C(=O)c2cc3sc4ccccc4c3s2)CC1`?
Cneo AK release: inactive; Env fusion inh: inactive; Ecoli rRNA inh: -24; INS-1E GSIS act: inactive; F508del corr: inactive; miR-122 sensor: inactive; AID977628: inconclusive

What do the screens show for `O=[N+]([O-])c1ccc(Cl)cc1NCc1cccnc1`?
Env fusion inh: inactive; Ecoli rRNA inh: -21; F508del corr: inactive; AID977621: inactive; AID977628: inconclusive

What do the screens show for `CNC(=O)C[C@H]1CC[C@@H]2[C@@H](COc3ccc(NC(=O)Nc4ccc(F)c(F)c4)cc3C(=O)N2C)O1`?
Cneo AK release: inactive; Env fusion inh: inactive; Ecoli rRNA inh: -20; INS-1E GSIS act: inactive; F508del corr: inactive; miR-122 sensor: inactive; AID977628: inconclusive

Results for Cc1ccccc1NS(=O)(=O)c1cccc2nonc12 ?
Cneo AK release: inactive; Env fusion inh: inactive; Ecoli rRNA inh: inactive; INS-1E GSIS act: inactive; F508del corr: inactive; miR-122 sensor: inactive

How did Cc1ccc(C(=O)OCC(=O)c2c[nH]c3ccccc23)cc1NC(=O)c1ccco1 do in these assays?
Env fusion inh: inactive; Ecoli rRNA inh: -20; INS-1E GSIS act: inactive; F508del corr: inactive; AID977628: inconclusive

How did N#Cc1ccccc1Cn1c(=O)n(CCCC(=O)NCc2ccc3c(c2)OCO3)c(=O)c2ccccc21 do in these assays?
INS-1E GSIS act: inactive

How did COc1ccc(CN(C)C(=O)c2cc(-c3ccc(OC)c(OC)c3)nc3ccccc23)c(OC)c1 do in these assays?
Cneo AK release: inactive; Env fusion inh: inactive; Ecoli rRNA inh: -23; INS-1E GSIS act: 58; F508del corr: inactive; miR-122 sensor: inactive; AID977621: inactive; AID977628: inactive

How did O=C(NCc1ccccc1)c1ccc(-c2ccccc2F)o1 do in these assays?
Cneo AK release: inactive; Ecoli rRNA inh: -38; INS-1E GSIS act: inactive; F508del corr: inactive; AID977621: inactive; AID977628: inconclusive

Results for COCc1cc(C)nc(SCC[N+](C)(C)CC(=O)c2ccc(Br)cc2)c1C#N ?
Env fusion inh: inactive; Ecoli rRNA inh: -30; INS-1E GSIS act: inactive; F508del corr: inactive; AID977628: inactive

What do the screens show for `CC(C)CNc1nc(S(=O)(=O)c2ccccc2)c(Cl)s1`?
Cneo AK release: inactive; Env fusion inh: inactive; Ecoli rRNA inh: -40; INS-1E GSIS act: inactive; F508del corr: inactive; miR-122 sensor: inactive; AID977621: inconclusive; AID977628: inactive

Results for O=C1N[C@@H](c2ccccc2)COCc2cn(nn2)CC[C@@H]1Cc1ccc(-c2ccccc2)cc1 ?
Ecoli rRNA inh: inactive; INS-1E GSIS act: inactive

How did CC[n+]1c(C)cc2c(sc3ccccc32)c1C do in these assays?
Env fusion inh: inactive; Ecoli rRNA inh: -22; F508del corr: inactive; AID977621: inactive; AID977628: inactive

How did C[C@@H]1CN([C@@H](C)CO)S(=O)(=O)c2ccc(-c3cncnc3)cc2O[C@H]1CN(C)C(=O)C1CCC1 do in these assays?
Cneo AK release: inactive; Env fusion inh: inactive; Ecoli rRNA inh: inactive; INS-1E GSIS act: inactive; F508del corr: inactive; miR-122 sensor: inactive

Results for O=C(Nc1ccccc1)N[C@@H]1CC[C@H](CCNS(=O)(=O)c2cccc(F)c2)O[C@@H]1CO ?
Cneo AK release: inactive; Env fusion inh: inactive; Ecoli rRNA inh: inactive; INS-1E GSIS act: inactive; F508del corr: inactive
